# Screening results deposited in PubChem BioAssay by Broad Institute.
# Hits are enriched below; roughly 3% of the tested compounds scored in any of these assays.
# esBAF inh: SWI/SNF esBAF complex inhibition | mouse ES cells, Bmi1-luciferase knock-in reporter, 24 h; 100% = twice the neutral-well signal | reporter increase, % at 12.5 µM | 2% of 350,000 active | AID 602393; in the data active means activation above about 40%; inconclusive means no clear call, values can overlap the other calls;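 further: 0% = median of the plate's neutral control wells and 100% = double that signal; a rise in the Bmi1 reporter signal indicates esBAF inhibition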
# XiGFP reactiv: X-chromosome reactivation activator | XiGFP mouse fibroblasts, % GFP-positive cells imaging, 3 d; cells co-treated with 5-aza-dC sensitizer; scaled so ellipticine positive control = 100% | 0.055% of 360,000 active | activation, % at 7.58 µM;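 active means mean normalized replicate activation at least 10% and every replicate at or above 10%; inconclusive means only one of the two criteria met; inactive means mean below 10% and not all replicates reach 10%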;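 further: 0% = median of on-plate neutral control wells and 100% = ellipticine 6 µM median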
#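 material = 68-5-11 XiGFP fibroblast line | medium = DMEM plus 5-aza-dC sensitizer | schedule = 3 days compound exposure | benchmarks = positive control ellipticine, 6 µM final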
# CASP6 VEID inh: blocks human caspase-6 cleavage activity; P55212; purified caspase-6, Z-VEID-R110 cleavage fluorescence; inhibition, % at 12.5 µM; 0.53% of 350,000 active; AID 686996;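 active means mean inhibition across replicates at least about 35%, with every replicate also reaching that limit, limit read from the data; inconclusive means only one of the two criteria met; inactive means neither criterion met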;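 further: 0% = median of neutral control wells and 100% = no fluorescence left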
# NSD2 inh: blocks human histone methyltransferase NSD2; inhibition, % at 12.5 µM; O96028; 0.54% of 310,000 active; AID 743445; NSD2 peptide methylation, AlphaScreen, 120 min; in the data active means inhibition above about 50%
# MITF TRPM1 HTS: MITF TRPM1 promoter activation in melanoma cells | SK-MEL-5 TRPM1-promoter luciferase, 24 h; % of positive control, neutral wells = 0 | AID 588334 | 0.75% of 300,000 active | activation, % at 12.5 µM;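 active means mean activation of at least 80% with every replicate also reaching 80%; inconclusive means mean reaches 80% but some replicate falls short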;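 further: 0% = neutral control wells and 100% = parthenolide positive control wells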
# Wnt act: activators of Wnt/beta-catenin signaling; Wnt/beta-catenin reporter cell assay, activator, plate reader; activation, % at 9.35 µM; 1.2% of 300,000 active; AID 743398; in the data active means activation above about 30%, passing the limit was not always enough; inconclusive means no clear call, values can overlap the other calls;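 further: 0% = neutral control wells and 100% = positive control wells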
# Active calls of the source: *; ? = inconclusive; nt = no result given.
SMILES,esBAF inh,XiGFP reactiv,CASP6 VEID inh,NSD2 inh,MITF TRPM1 HTS,Wnt act
CC(C)c1ccc(OCc2nc(-c3ccccn3)no2)c(Br)c1,25,nt,nt,-5,79,76*
Cc1cc(/C=C(\C#N)C(=O)Nc2ccccc2F)c(C)[nH]1,29,0,0,1,106*,19
COc1ccc(/C=C/C(=O)Nc2ccccc2C)cc1S(=O)(=O)N1CCOCC1,47*,0,-3,-10,19,-1
Cn1nccc1NC(=O)Nc1cccc(Cl)c1,nt,2,1,-1,nt,3
CC1CCCN(CC(O)COC(c2ccccc2)c2ccccc2)C1 (centres undefined),nt,0,38*,2,1,-1
CCCNC(=O)Nc1ccc2c(c1)C(=O)N(C)C[C@H](OC)[C@@H](C)CN(Cc1ccc(-c3ccccn3)cc1)[C@@H](C)CO2,97*,-1,nt,nt,nt,nt
COc1cccc(OCc2cc(C(=O)N3CCN(c4ccccc4O)CC3)no2)c1,49*,0,9,-4,97*,26
CC(=O)Nc1ccc(NC(=O)Nc2cccc(Cl)c2)cc1,40,0,-8,-10,61,5
O=C(Nc1ccccc1C(F)(F)F)Nc1cccc2ccccc12,-1,nt,nt,-1,-4,nt
O=C(O)c1cccc(Nc2ccnc(Nc3cccc(C(=O)O)c3)n2)c1,-74,0,35*,2,-27,-1
Cc1ccc(C)c(NC(=O)c2ccccn2)c1,19,nt,-1,21,13,1
C[C@H]1CC=CC[C@H](c2ccccc2)NC(=O)[C@H](C)N(C)C(=O)c2ccccc2O1 (mixture of isomers),nt,1,nt,nt,nt,nt
COc1ccccc1C(=O)N1CCN(C(=O)c2oc3c(C)c(C)ccc3c2C)CC1,0,0,4,11,nt,-3
COCCC1CCCCN1C(=O)c1cc(COc2cccc(C(C)=O)c2)on1 (centres undefined),65*,0,2,-2,27,14
CCCNC(=O)N1CC2(CCN(S(=O)(=O)c3cccc(OC)c3)CC2)c2c(n(C)c3cc(OC)ccc23)[C@@H]1CO,nt,0,3,nt,nt,nt
Cc1ccc(NCc2nc3ccccc3n2C)c(C)c1,-17,0,1,3,-16,40*
C#CCNC(=O)C1=C[C@H](c2cn(C(C)=O)c3ccccc23)C[C@H](OCCCCO)O1,nt,nt,-1,nt,nt,nt
O=C(CCN1C(=O)NC2(CCCC2)C1=O)Nc1cccc(S(=O)(=O)N2CCOCC2)c1,-1,0,42*,-1,9,0
COc1ccc(S(=O)(=O)Nc2cccc3c2O[C@@H](CN(C)C(=O)Nc2ccc4c(c2)OCO4)[C@@H](C)CN([C@@H](C)CO)C3=O)cc1,3,0,-2,nt,nt,nt
CC(C)C#Cc1ccc2c(c1)O[C@H](CN(C)C(=O)C1CCC1)[C@H](C)CN([C@@H](C)CO)S2(=O)=O,nt,0,nt,nt,nt,nt
COc1ccc(NC(=O)Nc2ccc3c(c2)CC(=O)N([C@H](C)CO)C[C@H](C)[C@H](CN(C)C(=O)Nc2ccc(F)cc2)O3)cc1,-3,-1,0,nt,nt,nt
Cc1ccc(C)c(OCc2cc(C(=O)N3CC[C@H](O)C3)no2)c1,47*,0,6,0,132*,37*
CCNS(=O)(=O)c1ccc2nc(NC(=O)/C=C/c3cc(OC)c(OC)c(OC)c3)sc2c1,nt,0,-4,-3,2,50*
Cc1cccc(Nc2nc(-c3ccc(O)cc3O)cs2)n1,45*,0,2,2,nt,19
COc1ccc2c3c([nH]c2c1)[C@@H](CO)N(C(=O)c1ccc(F)cc1)CC31CN(C(=O)Nc2ccc(F)cc2)C1,nt,0,nt,nt,nt,nt
SMILES,esBAF inh,XiGFP reactiv,CASP6 VEID inh,NSD2 inh,MITF TRPM1 HTS,Wnt act
Cc1cc(/C=C2/C(=O)N(C)C(=S)N2C)ccc1N1CCCC1,78*,0,-3,16,55,44*
CCOCCN1CCN(c2c3c(nc4cc(-c5ccc(F)cc5)nn24)CCC3)CC1,18,nt,nt,nt,23,nt
CCc1cccc(CC)c1NC(=O)C1CC(=O)N(c2ccc3c(c2)OCCO3)C1 (centres undefined),-24,nt,nt,-3,1,-8
CC(C)(C)c1csc(NC(=O)c2ccc(Cl)s2)n1,94*,nt,nt,8,38,nt
CC(C)C#Cc1ccc([C@H]2[C@H]3CN(C(=O)NC4CCCCC4)CC(=O)N3[C@H]2CO)cc1,nt,0,2,nt,nt,nt
CCOC(=O)c1ccc(NC(=O)c2ccccc2)cc1,36,nt,-3,-1,114*,19
O=C(C[C@@H]1C=C[C@@H](NS(=O)(=O)c2ccccc2)[C@H](CO)O1)NCc1ccccc1F,-1,0,1,nt,nt,nt
COc1ccccc1CNC(=O)C[C@H]1CC[C@@H](NC(C)=O)[C@@H](CO)O1,-1,-1,1,nt,nt,nt
CCNC(=O)COc1ccc(-c2ccccc2)cc1,19,nt,nt,-1,nt,40*
Cc1ccsc1CCNC(=O)C1CCC(=O)N(CCc2cccc(F)c2)C1 (centres undefined),65*,0,-6,-2,95*,26
CCCCN1C(=S)NC[C@@H]1Cc1cccc2ccccc12,59*,0,-2,nt,32,12
O=C(O)c1cccc(-n2cccc2/C=C2/NC(=O)N(Cc3ccccc3F)C2=O)c1,nt,0,76*,11,-13,1
O=C(Nc1ccc(Cl)cc1)c1ccc2ncsc2c1,65*,0,0,3,64,19
O=C(/C=C/c1cccs1)Nc1scc(-c2ccccc2)c1C(=O)O,nt,0,54*,nt,26,2
CCCc1cc(C(=O)Nc2cccc(Cl)c2)no1,54*,0,1,nt,nt,47*
OC[C@H]1[C@H](c2ccc(C#CC3(O)CCCC3)cc2)[C@H]2CN(Cc3ccncc3)CCCCN21,nt,0,0,nt,nt,nt
O=C(O)CSc1cc(NS(=O)(=O)c2ccc(Cl)cc2)c2ccccc2c1O,3,0,96*,137*,-33,6
CC1=CC(C)(C)N=C(Nc2ccc(C)cc2)S1,46*,nt,nt,-1,73,27
COc1cc(O)c(C(=O)/C=C/c2ccccc2)c(OC)c1,53*,nt,-3,nt,nt,-2
O=C(N/N=C/c1cccc(O)c1)c1ccc(COc2ccc3c(c2)CCC3)o1,52*,nt,nt,3,26,nt
CC(=O)c1ccc(N/C=C/C(=O)c2ccc(Br)cc2)cc1,46*,0,-2,1,nt,1
CCCc1cc(C(=O)Nc2ccccc2SC)no1,51*,4,-1,nt,nt,-2
CCC(=O)N(Cc1cc2ccccc2[nH]c1=O)C(C)C,2,nt,0,9,2,nt
COc1cccc(NC(=O)Cn2c(=O)oc3cc(S(=O)(=O)N4CCCC4)ccc32)c1,nt,0,-2,-4,1,37*
CCC(=O)N1CC2(CN(Cc3nccs3)C2)c2c(n(C)c3cc(OC)ccc23)[C@@H]1CO,nt,0,nt,nt,nt,nt
SMILES,esBAF inh,XiGFP reactiv,CASP6 VEID inh,NSD2 inh,MITF TRPM1 HTS,Wnt act
CCc1cc2c(=O)c(-c3ccc4c(c3)OCCO4)coc2cc1OC(=O)c1ccco1,-6,nt,nt,1,nt,67*
CCOc1ccc2nc(SCC(=O)c3cccs3)sc2c1,90*,nt,nt,0,nt,50*
O=C(c1ccccc1)N1CC(=O)N2[C@H](CO)[C@@H](c3ccc(C#CCC4CCCC4)cc3)[C@H]2C1,nt,0,-1,nt,nt,nt
Cc1ccc(NC(=O)c2nc3nccc(C)n3n2)cc1S(=O)(=O)N1CCCCC1,45*,0,0,4,40,-1
CC(C)C[C@@H]1COCc2cn(nn2)CC[C@H](Cc2ccc(-c3ccccc3)cc2)C(=O)N1,nt,0,nt,nt,nt,nt
O=C(Cc1ccccc1)N/N=C/c1ccc(OC(=O)/C=C\c2ccco2)cc1,-1,nt,nt,-3,-8,104*
